Data as given in PMC11579016 (Oncogenesis, 2024).

How the values were obtained:
thrombin = thrombin (Homo sapiens, UniProt P00734); experiment: Cleavage assay of SAPE-labeled ADAM9 bacteria with thrombin; type: biochemical; settings: 75 nM thrombin, 3 h, FACS
Procedure, shortened: (§1)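 ADAM9 substrate-displaying bacteria were subcultured 1:100 in LB for 45 min at 37 °C, induced with 0.04% arabinose for 1 h, then labeled with SAPE (final […]) for 1 h. 10^7 bacteria were incubated for 3 h with thrombin (final 75 nM) or dilutions of sonicated PANC-1 lysate, with PBS or reaction buffer as controls. After two PBS washes, SAPE-positive bacteria were counted by flow cytometry, with unlabeled bacteria as the negative control.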

rMMP9 = rMMP9 (Homo sapiens, UniProt P14780); experiment: Cleavage assay of SAPE-labeled ADAM9 bacteria with rMMP9, alone or with S3304; type: biochemical; settings: 200 nM rMMP9, 3 h, FACS
PANC-1 lysate = experiment: Cleavage assay of SAPE-labeled ADAM9 bacteria with PANC-1 lysate; type: biochemical, human; settings: highest PANC-1 lysate concentration, 3 h, FACS; dose-dependent
Procedure, shortened: as §1

rMMP9, sequence (P14780 94-707, species assumed): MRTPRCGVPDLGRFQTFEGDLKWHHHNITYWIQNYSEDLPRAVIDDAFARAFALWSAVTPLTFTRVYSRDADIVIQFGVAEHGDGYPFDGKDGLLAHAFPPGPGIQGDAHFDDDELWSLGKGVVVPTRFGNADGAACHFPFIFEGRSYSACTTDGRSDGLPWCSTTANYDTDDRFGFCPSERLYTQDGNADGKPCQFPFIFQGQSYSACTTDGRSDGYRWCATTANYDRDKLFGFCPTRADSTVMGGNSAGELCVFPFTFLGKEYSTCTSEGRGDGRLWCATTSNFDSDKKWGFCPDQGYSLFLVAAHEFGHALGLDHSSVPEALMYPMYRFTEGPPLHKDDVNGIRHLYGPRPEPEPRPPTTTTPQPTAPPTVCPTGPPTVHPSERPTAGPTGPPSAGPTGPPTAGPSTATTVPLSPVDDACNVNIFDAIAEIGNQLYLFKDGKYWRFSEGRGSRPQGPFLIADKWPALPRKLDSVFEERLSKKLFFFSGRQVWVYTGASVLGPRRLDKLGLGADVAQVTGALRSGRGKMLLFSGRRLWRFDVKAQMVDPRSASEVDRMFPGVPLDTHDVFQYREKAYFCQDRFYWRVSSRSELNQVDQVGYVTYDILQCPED

Sequence: PLAQAVRSSK [ADAM9 substrate]
- effect on fluorescence of SAPE-labeled ADAM9 bacteria (thrombin): did not reduce fluorescence
- effect on SAPE-positivity of ADAM9 bacteria (rMMP9): greatly reduced SAPE-positivity
- ADAM9 substrate cleavage by PANC-1 lysate (loss of SAPE-positive bacteria) (PANC-1 lysate): near-complete
